From PubChem
Rows were chosen to be rich in hits. Some 2.3% of all compounds tested hit in one or more screens of this group.
TRPC6 inh: mouse TRPC6 channel inhibitors, primary screen, cell-based, HEK293, membrane potential dye. Short transient receptor potential channel 6 (Mus musculus), Q61143. ACh-evoked depolarization; hits give low values. B-score at 10 µM. hit rate 1.1% among 310,000;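 active = B-score under library mean minus 3 SD, initial fluorescence not abnormally high, positive integrated signal ratio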;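 note: B-score derived from integrated fluorescence ratio over the kinetic read; more negative B-score means stronger inhibition of depolarization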
TRPC6 act: mouse TRPC6 channel activators, primary screen, cell-based, HEK293, membrane potential dye; B-score at 10 µM; hit rate 0.13% among 310,000; HEK293-TRPC6 membrane potential dye fluorescence; hits give high values;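 active = B-score of the integrated fluorescence ratio above library mean plus 3 SD, and starting fluorescence ratio within library mean plus 5 SD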;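 note: higher score means more depolarization so channel activation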
TRPC4 act: activators of mouse TRPC4 channel, primary screen, Fluo4 calcium, HEK293 TRPC4beta/mu-opioid cells. hit rate 0.49% among 310,000. Fluo4 calcium fluorescence; hits give high values. B-score at 10 µM;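 active = B-score above 5 SD of library B-scores, and initial fluorescence ratio not above library mean plus 5 SD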;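 note: positive B-score marks a calcium rise read as TRPC4 activation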
Target sequence (Q9QUQ5 whole entry, looked up): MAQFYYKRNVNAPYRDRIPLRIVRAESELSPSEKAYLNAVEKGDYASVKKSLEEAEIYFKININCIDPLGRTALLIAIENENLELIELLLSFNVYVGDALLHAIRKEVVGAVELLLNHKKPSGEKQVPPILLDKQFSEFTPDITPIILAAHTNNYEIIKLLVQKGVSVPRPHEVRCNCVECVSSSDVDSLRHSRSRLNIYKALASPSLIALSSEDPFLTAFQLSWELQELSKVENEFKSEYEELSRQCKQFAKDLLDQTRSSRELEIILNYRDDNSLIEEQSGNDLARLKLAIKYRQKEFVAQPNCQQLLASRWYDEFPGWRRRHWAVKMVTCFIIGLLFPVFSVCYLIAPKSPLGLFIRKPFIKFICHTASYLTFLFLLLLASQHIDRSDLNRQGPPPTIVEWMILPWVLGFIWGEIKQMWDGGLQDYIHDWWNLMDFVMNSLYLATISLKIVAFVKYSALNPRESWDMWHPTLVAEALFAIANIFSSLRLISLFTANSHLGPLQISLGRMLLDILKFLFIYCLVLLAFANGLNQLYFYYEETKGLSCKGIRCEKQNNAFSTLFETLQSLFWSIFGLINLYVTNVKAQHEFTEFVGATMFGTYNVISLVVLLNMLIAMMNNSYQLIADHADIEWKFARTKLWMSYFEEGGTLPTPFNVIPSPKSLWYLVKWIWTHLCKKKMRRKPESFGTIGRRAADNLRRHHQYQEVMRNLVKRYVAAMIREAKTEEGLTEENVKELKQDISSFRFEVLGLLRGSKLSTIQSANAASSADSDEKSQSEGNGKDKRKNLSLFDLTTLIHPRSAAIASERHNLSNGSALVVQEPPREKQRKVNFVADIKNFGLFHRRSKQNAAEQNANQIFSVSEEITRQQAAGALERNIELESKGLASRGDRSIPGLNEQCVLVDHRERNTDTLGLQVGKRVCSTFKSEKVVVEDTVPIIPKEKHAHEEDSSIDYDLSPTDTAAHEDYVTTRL
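Technique: kinetic Fluo4 calcium fluorescence; Test system: TRPC4beta and mu-opioid receptor HEK293 stable cells; Measure: B-scored integrated calcium fluorescence ratio; Benchmarks: low control buffer alone, high control maximal DAMGO; Schedule: 45 min room-temperature Fluo4 loading, 110 s read.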
TRPC4 inh: inhibitors of mouse TRPC4 channel, primary screen, Fluo4 calcium, HEK293 TRPC4beta/mu-opioid cells; DAMGO-evoked Fluo4 calcium flux; hits give low values; B-score at 10 µM; hit rate 0.39% among 300,000; AID 2247, 2010;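 active = B-score over 3 SD under the library average, no early fluorescence shift, positive overall ratio signal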
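Signal: kinetic Fluo4 fluorescence imaging of calcium influx. Material: stable TRPC4beta/mu-opioid receptor HEK293 cells. Probe or stimulus: DAMGO in two steps, submaximal then maximal.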
TRPC4 potent: positive allosteric modulators of TRPC4, primary screen, cell-based, mouse TRPC4beta, HEK293 mu-opioid, Fluo-4 calcium; B-score at 10 µM; DAMGO EC20, Fluo-4 Ca2+ flux; hits give high values; Short transient receptor potential channel 4 (Mus musculus), Q9QUQ5; hit rate 0.42% among 310,000;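 active = B-score of calcium response area above 5 SD of library B-scores, with initial fluorescence ratio within 5 SD of library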
Hits are given with their value; 0 = inactive.

SMILES | TRPC6 inh | TRPC6 act | TRPC4 act | TRPC4 inh | TRPC4 potent
Cc1noc(C)c1S(=O)(=O)N1CCCC1C(=O)O (stereo unspecified) | 0 | 0 | 0 | 0 | 0
COc1ccc(NC(=O)CSCC(=O)N(C)CC(=O)Nc2ccc(Cl)c(C(F)(F)F)c2)cc1 | 0 | 0 | 0 | 0 | 0
CC(C)C[C@H]1COCCS(=O)(=O)N1Cc1ccc(Cl)c(Cl)c1 | 0 | 0 | 0 | 0 | 0
CCOC(=O)CC1CCCCN1C(=O)c1cc(COc2cccc3cnccc23)on1 (stereo unspecified) | 0 | 0 | 0 | 0 | 0
CN(C)CCCCOc1cccc(Br)c1 | 0 | 0 | 0 | 0 | 20
Cc1cc(=O)n(Cc2ccccc2)c2ccccc12 | 0 | 0 | 0 | 0 | 0
COc1ccc(C)cc1N(C(=O)c1snc(C(N)=O)c1N)C(C(=O)NC1CCCCC1)c1ccc(C)o1 (stereo unspecified) | 0 | 0 | 0 | -11 | 0
CCOC(=O)c1ccc(N(C(=O)c2ccco2)C(C(=O)NC2CCCC2)c2ccncc2)cc1 (stereo unspecified) | 0 | 0 | 0 | 0 | 0
O/N=C1\CCCc2c1nc(-c1ccccc1F)n2O | 0 | 0 | 0 | 0 | 0
O=C1OC(COc2ccc(Br)cc2)CN1c1ccccc1 (stereo unspecified) | 0 | 0 | 0 | 0 | 0
CCCN(CCC)CCCNC(=O)c1cc2c(-c3ccc(OC)c(OC)c3)nn(C)c2s1 | 0 | 0 | 114 | 0 | 0
COC(=O)NCC(c1ccc2c(c1)OCO2)N1CCN(c2ccc(OC)cc2)CC1 (stereo unspecified) | 0 | 0 | 67 | 0 | 0
COc1ccc(CC(=O)OCN2C(=O)c3ccccc3C2=O)cc1OC | 0 | 0 | 0 | 0 | 0
CC(C)c1nnc(NC(=O)CCC(=O)N2CCN(Cc3ccccc3)CC2)s1 | 0 | 0 | 0 | 0 | 12
Cn1cc(-c2nc3ccccc3[nH]2)c2ccccc21 | 0 | 0 | 0 | -6 | 0
Cc1ccc2c(CN(C)Cc3cccc(Cl)c3)cc(=O)oc2c1C | 0 | 0 | 0 | 0 | 11
O=c1c(C=NCCN2CCNCC2)c(-c2ccccc2)[nH]n1-c1ccc([N+](=O)[O-])cc1 | -6.6 | 0 | 0 | 0 | 0
CN1CCc2c(sc(NC(=O)c3ccc(S(=O)(=O)N4CCc5ccccc54)cc3)c2C(N)=O)C1 | 0 | 0 | 0 | 0 | 0
CCCC1(c2ccccc2)NC(=O)N(CC(=O)c2[nH]c(C)c(C(=O)OCC)c2C)C1=O (stereo unspecified) | 0 | 0 | 0 | 0 | 15
O=C(COC(=O)c1nc(Cl)ccc1Cl)NNC(=O)c1cccs1 | 0 | 0 | 0 | 0 | 0
Cc1cccc(N(C(=O)c2snc(C(N)=O)c2N)C(C(=O)NCC2CCCO2)c2ccc3ncccc3c2)c1 (stereo unspecified) | 0 | 0 | 0 | -6 | 0
OCCC1CN(Cc2ccc3nsnc3c2)CCN1CCc1ccccc1 (stereo unspecified) | 0 | 0 | 43 | 0 | 0
CC(=O)Nc1ccc(Oc2nc(C)cc(C)n2)cc1 | 0 | 0 | 0 | 0 | 0
OCC1(Cc2ccc(Cl)cc2)CCN(Cc2ccccc2F)CC1 | 0 | 0 | 0 | -6 | 0
O=c1cc(CN2CC(O)Cc3ccc4ccccc4c32)nc2sccn12 (stereo unspecified) | 0 | 0 | 0 | 0 | 0
SMILES | TRPC6 inh | TRPC6 act | TRPC4 act | TRPC4 inh | TRPC4 potent
Cc1ccc(-c2csc(NC(=O)C3CC=CCC3C(=O)O)c2C(=O)OC(C)C)cc1 (stereo unspecified) | 0 | 0 | 0 | -5 | 0
O=C1CC2(CCCC2)Oc2ccc(F)cc21 | 0 | 0 | 0 | 0 | 0
Cc1ccc(OCCOC(=O)c2sc(=S)n(C)c2C)cc1 | 0 | 0 | 0 | 0 | 0
COc1cccc(OC)c1C(=O)NC(C)C12CC3CC(CC(C3)C1)C2 (stereo unspecified) | 0 | 0 | 0 | 0 | 0
Clc1ccccc1N1CCN(Cc2c[nH]c3ccccc23)CC1 | 0 | 0 | 0 | 0 | 0
Cc1ccc(C)c(CSc2nnc([C@@H](N)C(C)C)o2)c1 | 0 | 0 | 0 | 0 | 0
COc1ccc(/C=N/NC(=O)CN2CCS(=O)(=O)CC2)cc1 | 0 | 0 | 0 | 0 | 0
Cc1ccc(S(=O)(=O)N2CCN(c3cc4c(cc3[N+](=O)[O-])n(C)c(=O)n4C)CC2)cc1 | 0 | 0 | 0 | 0 | 15
COc1ccc(OC)c(S(=O)(=O)N/N=C\c2cn(CC(N)=O)c3ccccc23)c1 | 0 | 0 | 0 | 0 | 0
Oc1cccc(C2c3[nH]c4ccccc4c3CCN2Cc2ccc3c(c2)CCO3)c1 (stereo unspecified) | 0 | 0 | 0 | -6 | 0
COc1ccccc1-c1cc(C(=O)N2CCN(c3ccccc3OC)CC2)no1 | 0 | 0 | 0 | -6 | 0
CN1C2C=C(N(CCc3c[nH]c4ccccc34)C(=O)c3ccc(Cl)cc3)CC1CC2 (stereo unspecified) | 0 | 0 | 88 | -6 | 0
CC(C)CNC(=O)c1cc2nc(C3CC3)cc(C(F)(F)F)n2n1 | 0 | 0 | 0 | 0 | 0
COc1ccc(N(C(=O)CNC(=O)c2ccco2)C(C(=O)NCC2CCCO2)c2ccccc2)cc1 (stereo unspecified) | 0 | 0 | 0 | 0 | 11
CC1(C(=O)Nc2ccc3c(c2)OCO3)CC1(Cl)Cl (stereo unspecified) | 0 | 0 | 0 | 0 | 0
COc1ccc(CCNC(=O)Cn2cnc3c(cnn3C(C)(C)C)c2=O)cc1OC | 0 | 0 | 0 | 0 | 26
CN1CCN(S(=O)(=O)c2cc(Cl)c(Cl)cc2Cl)CC1 | 0 | 0 | 51 | 0 | 0
NC(CCCCc1ccccc1)c1cccc2ccccc12 (stereo unspecified) | -7.9 | 0 | 0 | 0 | 0
CC(=O)NCC(=O)OCN1C(=O)c2ccccc2C1=O | 0 | 0 | 0 | 0 | 0
CCc1cccc(NC(=S)N(CCOC)C(C)c2ccco2)c1 (stereo unspecified) | 0 | 0 | 0 | 0 | 0
Nc1nc(N)c2c(n1)CCCC2 | 0 | 0 | 0 | 0 | 0
C=CCn1c(SCC(=O)N2CCCCC2)nnc1-c1ccncc1 | 0 | 0 | 75 | 0 | 0
c1ccc2c(-c3[nH]ncc3CNCCCn3ncc4ccccc43)cccc2c1 | 0 | 0 | 64 | 0 | 0
NCCCn1c(C(=O)c2cc(Cl)c(N)c(Cl)c2)c2ccccc2[n+]1[O-] | 0 | 0 | 178 | 0 | 0
CCCCN(C)C(=O)Cn1ncc2c3ccccc3n(CCC)c2c1=O | 0 | 0 | 0 | 0 | 21
O=c1[nH]ncc(N2CCN(C(c3ccccc3)c3ccccc3)CC2)c1Cl | 0 | 0 | 0 | -9 | 0
O=C(COc1ccccc1)N(Cc1nnc(-c2ccccc2Cl)o1)C1CC1 | 0 | 0 | 0 | 0 | 0
Cc1ccc(Cl)cc1N1CCN(C(=O)CN(c2ccccc2)S(=O)(=O)N(C)C)CC1 | 0 | 0 | 0 | 0 | 0
